Like-named read-outs stand apart in the source and are kept apart here.
Experiments:
[1] = in humans; background statement, no reference given; cited from earlier work
[2] = cited from earlier work
[3] = tested on: cytochrome P450 enzymes, sulfation, or glucuronidation enzymes; conditions: background statement, no reference given; cited from earlier work
albumin = conditions: in humans; background statement, no reference given; cited from earlier work
[4] = format: in vivo, human
In short: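 Open-label parallel single-dose study; participants grouped by baseline Child-Pugh A, B, C or normal hepatic function. One subcutaneous 5-mg injection. Plasma sampled pre-dose and 8, 12, 24, 48, 72, 96, 168, 336 h post-dose; analyte immunoprecipitated, quantified by high-resolution LC/MS, positive HESI, range 2.00–500.00 ng/mL. Noncompartmental parameters from actual sampling times; geometric mean (geometric CV%); tmax analysed nonparametrically.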

[5] = tested on: renal or hepatic transporters; conditions: ref data on file, Eli Lilly and Company; cited from earlier work
[6] = hepatic impairment studies; cited from earlier work

Compound | half-life [1] | decrease in liver fat content compared with insulin degludec ([2]; SURPASS-3 sub-study, 52 weeks) | non-alcoholic steatohepatitis-related biomarkers ([2]; post-hoc analysis of the phase II study, 26 weeks of treatment) | metabolism via pathways involving cytochrome P450 enzymes, sulfation, or glucuronidation enzymes [3] | bound to albumin (albumin) | CL/F ([4]; human, plasma, sc, 5 mg) | Tmax ([4]; human, plasma, sc, 5 mg) | Vd/F ([4]; human, plasma, sc, 5 mg) | half-life ([4]; human, plasma, sc, 5 mg) | CL/F ([4]; human, plasma, sc, 5 mg, CL/F (apparent total body clearance), single 5-mg subcutaneous dose, normal hepatic function, n = 13, geometric mean (geometric CV%), noncompartmental) | VSS/F (apparent volume of distribution at steady state) ([4]; single 5-mg subcutaneous dose, normal hepatic function, n = 13, geometric mean (geometric CV%), noncompartmental) | T1/2 (half-life associated with the terminal rate constant) ([4]; single 5-mg subcutaneous dose, normal hepatic function, n = 13, geometric mean (range), noncompartmental) | substrate for renal or hepatic transporters commonly involved in drug disposition [5] | impact of the severity of hepatic disease status on pharmacokinetics [6]
CC[C@H](C)[C@H](NC(=O)[C@H](CC(C)C)NC(=O)[C@H](Cc1c[nH]c2ccccc12)NC(=O)[C@H](CCC(N)=O)NC(=O)[C@@H](NC(=O)[C@H](Cc1ccccc1)NC(=O)[C@H](C)NC(=O)[C@H](CCCCNC(=O)COCCOCCNC(=O)COCCOCCNC(=O)CC[C@H](NC(=O)CCCCCCCCCCCCCCCCCCC(=O)O)C(=O)O)NC(=O)[C@H](CCC(N)=O)NC(=O)[C@H](C)NC(=O)[C@@H](NC(=O)[C@H](CCCCN)NC(=O)[C@H](CC(=O)O)NC(=O)[C@H](CC(C)C)NC(=O)C(C)(C)NC(=O)[C@@H](NC(=O)[C@H](CO)NC(=O)[C@H](Cc1ccc(O)cc1)NC(=O)[C@H](CC(=O)O)NC(=O)[C@H](CO)NC(=O)[C@@H](NC(=O)[C@H](Cc1ccccc1)NC(=O)[C@@H](NC(=O)CNC(=O)[C@H](CCC(=O)O)NC(=O)C(C)(C)NC(=O)[C@@H](N)Cc1ccc(O)cc1)[C@@H](C)O)[C@@H](C)O)[C@@H](C)CC)[C@@H](C)CC)C(C)C)C(=O)N[C@@H](C)C(=O)NCC(=O)NCC(=O)N1CCC[C@H]1C(=O)N[C@@H](CO)C(=O)N[C@@H](CO)C(=O)NCC(=O)N[C@@H](C)C(=O)N1CCC[C@H]1C(=O)N1CCC[C@H]1C(=O)N1CCC[C@H]1C(=O)N[C@@H](CO)C(N)=O [Tirzepatide] | approximately 5 days | significantly greater decrease | improvement | not metabolized | 99.06% | 0.822 mL/min | 24 h | 10.6 L | 131 h | 0.988 mL/min | 10.7 (20) L | 124 (101–158) h | not a substrate | 
dulaglutide |  |  |  |  |  |  |  |  |  |  |  |  |  | does not impact
semaglutide |  |  |  |  |  |  |  |  |  |  |  |  |  | does not impact
